Measurements reported in ChEMBL document CHEMBL5724801, “EUbOPEN Chemogenomics Library - Multiplex” (2024).
Where “and” joins values, the source holds several entries; their conditions need not be identical. Equal entries are not always repeated.

Test system: U2OS
Experiment: Multiplex assay against U2OS
Assay type: toxicity, cell-based
Details: human
How it was run: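 At seeding, live cells were stained with Hoechst33342, BioTracker Green Microtubule Cytoskeleton Dye, MitoTracker Red and Annexin V Alexa Fluor 680. After compound addition they were imaged on a CQ1 microscope at 37°C and 5% CO2, and CellPathfinder machine-learning gating sorted them into Hoechst high-intensity objects or normal cells, with normal cells further split into healthy, pyknosed or fragmented nuclei and pyknosed cells into mitotic or apoptotic. Tubulin, mitochondrial-mass and membrane-permeability phenotypes are given as per cents of cells with healthy nuclei.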

[1] = 12 h, 1 µM, compound concentration 1 uM
[2] = 12 h, 10 µM, compound concentration 10 uM
[3] = 24 h, 1 µM, compound concentration 1 uM
[4] = 24 h, 10 µM, compound concentration 10 uM
[5] = 48 h, 1 µM, compound concentration 1 uM
[6] = 48 h, 10 µM, compound concentration 10 uM

Compound: Cc1ccc(-c2c(C(=O)CF)n(CCCO)c3ncnc(N)c23)cc1
- Population Apoptotic (%) [1]: 36.11% and 57.14%
- Population Fragmented Nuclei (%) [1]: 2.07% and 1.92%
- Population Healthy Nuclei (%) [1]: 88.63% and 84.62%
- Population Hoechst High Intensity Objects (%) [1]: 0%
- Population Membrane Permeable-Phenotype (%) [1]: 0.29% and 2.27%
- Population Mitochondria Different-Phenotype (%) [1]: 0% and 2.27%
- Population Mitotic Cells (%) [1]: 63.89% and 42.86%
- Population Normal (%) [1]: 100%
- Population Pyknosed Nuclei (%) [1]: 9.3% and 13.46%
- Population Tubulin-Different-Phenotype (%) [1]: 0.29% and 0%
- Population Apoptotic (%) [2]: 50% and 52.94%
- Population Fragmented Nuclei (%) [2]: 1.91% and 5.78%
- Population Healthy Nuclei (%) [2]: 88.83% and 84.39%
- Population Hoechst High Intensity Objects (%) [2]: 0%
- Population Membrane Permeable-Phenotype (%) [2]: 0.61% and 4.11%
- Population Mitochondria Different-Phenotype (%) [2]: 0% and 3.42%
- Population Mitotic Cells (%) [2]: 50% and 47.06%
- Population Normal (%) [2]: 100%
- Population Pyknosed Nuclei (%) [2]: 9.26% and 9.83%
- Population Tubulin-Different-Phenotype (%) [2]: 0.61% and 0%
- Total Cell Count [2]: 367 and 173
- Population Apoptotic (%) [3]: 47.37% and 40%
- Population Fragmented Nuclei (%) [3]: 1.55% and 4.48%
- Population Healthy Nuclei (%) [3]: 91.09% and 84.33%
- Population Hoechst High Intensity Objects (%) [3]: 0%
- Population Membrane Permeable-Phenotype (%) [3]: 0.43% and 3.54%
- Population Mitochondria Different-Phenotype (%) [3]: 0% and 2.65%
- Population Mitotic Cells (%) [3]: 52.63% and 60%
- Population Normal (%) [3]: 100%
- Population Pyknosed Nuclei (%) [3]: 7.36% and 11.19%
- Population Tubulin-Different-Phenotype (%) [3]: 0.21% and 0.88%
- Population Apoptotic (%) [4]: 54.05% and 43.48%
- Population Fragmented Nuclei (%) [4]: 2.71% and 3.7%
- Population Healthy Nuclei (%) [4]: 89.58% and 86.83%
- Population Hoechst High Intensity Objects (%) [4]: 0%
- Population Membrane Permeable-Phenotype (%) [4]: 0.93% and 5.21%
- Population Mitochondria Different-Phenotype (%) [4]: 0% and 4.27%
- Population Mitotic Cells (%) [4]: 45.95% and 56.52%
- Population Normal (%) [4]: 100%
- Population Pyknosed Nuclei (%) [4]: 7.71% and 9.47%
- Population Tubulin-Different-Phenotype (%) [4]: 1.4% and 0.47%
- Total Cell Count [4]: 480 and 243
- Population Apoptotic (%) [5]: 33.82% and 20%
- Population Fragmented Nuclei (%) [5]: 3.18% and 5%
- Population Healthy Nuclei (%) [5]: 89.85% and 81.36%
- Population Hoechst High Intensity Objects (%) [5]: 0%
- Population Membrane Permeable-Phenotype (%) [5]: 1.26% and 1.12%
- Population Mitochondria Different-Phenotype (%) [5]: 0% and 2.23%
- Population Mitotic Cells (%) [5]: 66.18% and 80%
- Population Normal (%) [5]: 100%
- Population Pyknosed Nuclei (%) [5]: 6.97% and 13.64%
- Population Tubulin-Different-Phenotype (%) [5]: 0.34% and 0.56%
- Population Apoptotic (%) [6]: 49.33% and 48.98%
- Population Fragmented Nuclei (%) [6]: 2.94% and 2.66%
- Population Healthy Nuclei (%) [6]: 89.18% and 85.47%
- Population Hoechst High Intensity Objects (%) [6]: 0%
- Population Membrane Permeable-Phenotype (%) [6]: 0.94% and 1.13%
- Population Mitochondria Different-Phenotype (%) [6]: 0% and 1.42%
- Population Mitotic Cells (%) [6]: 50.67% and 51.02%
- Population Normal (%) [6]: 100%
- Population Pyknosed Nuclei (%) [6]: 7.88% and 11.86%
- Population Tubulin-Different-Phenotype (%) [6]: 1.06% and 0.57%
- Total Cell Count [6]: 952 and 413

Compound: Oc1c(CN2CCN(c3ccccn3)CC2)cc(Cl)c2cccnc12
- Population Apoptotic (%) [1]: 95% and 100%
- Population Fragmented Nuclei (%) [1]: 24% and 16%
- Population Healthy Nuclei (%) [1]: 64% and 78%
- Population Hoechst High Intensity Objects (%) [1]: 1%
- Population Membrane Permeable-Phenotype (%) [1]: 3% and 13%
- Population Mitochondria Different-Phenotype (%) [1]: 1% and 4%
- Population Mitotic Cells (%) [1]: 4% and 0%
- Population Normal (%) [1]: 98%
- Population Pyknosed Nuclei (%) [1]: 10% and 5%
- Population Tubulin-Different-Phenotype (%) [1]: 2% and 8%
- Total Cell Count [1]: 237 and 93
- Population Apoptotic (%) [2]: 84% and 87%
- Population Fragmented Nuclei (%) [2]: 31% and 18%
- Population Healthy Nuclei (%) [2]: 56% and 68%
- Population Hoechst High Intensity Objects (%) [2]: 2% and 1%
- Population Membrane Permeable-Phenotype (%) [2]: 12% and 6%
- Population Mitochondria Different-Phenotype (%) [2]: 28% and 35%
- Population Mitotic Cells (%) [2]: 15% and 12%
- Population Normal (%) [2]: 97% and 98%
- Population Pyknosed Nuclei (%) [2]: 11% and 13%
- Population Tubulin-Different-Phenotype (%) [2]: 8% and 11%
- Total Cell Count [2]: 229 and 118
- Population Apoptotic (%) [3]: 88% and 100%
- Population Healthy Nuclei (%) [3]: 64% and 87%
- Population Hoechst High Intensity Objects (%) [3]: 1%
- Population Membrane Permeable-Phenotype (%) [3]: 3% and 9%
- Population Mitochondria Different-Phenotype (%) [3]: 2% and 3%
- Population Mitotic Cells (%) [3]: 11% and 0%
- Population Normal (%) [3]: 98%
- Population Pyknosed Nuclei (%) [3]: 6% and 5%
- Population Tubulin-Different-Phenotype (%) [3]: 2% and 7%
- Total Cell Count [3]: 270 and 97
- Population Apoptotic (%) [4]: 90% and 100%
- Population Fragmented Nuclei (%) [4]: 27% and 29%
- Population Healthy Nuclei (%) [4]: 63% and 58%
- Population Hoechst High Intensity Objects (%) [4]: 4% and 3%
- Population Membrane Permeable-Phenotype (%) [4]: 10% and 9%
- Population Mitochondria Different-Phenotype (%) [4]: 14% and 40%
- Population Mitotic Cells (%) [4]: 9% and 0%
- Population Normal (%) [4]: 95% and 96%
- Population Pyknosed Nuclei (%) [4]: 9% and 12%
- Population Tubulin-Different-Phenotype (%) [4]: 7% and 6%
- Total Cell Count [4]: 238 and 127
- Population Apoptotic (%) [5]: 94% and 87%
- Population Fragmented Nuclei (%) [5]: 25% and 14%
- Population Healthy Nuclei (%) [5]: 67% and 77%
- Population Hoechst High Intensity Objects (%) [5]: 3% and 1%
- Population Membrane Permeable-Phenotype (%) [5]: 6% and 7%
- Population Mitochondria Different-Phenotype (%) [5]: 3% and 1%
- Population Mitotic Cells (%) [5]: 5% and 12%
- Population Normal (%) [5]: 96% and 98%
- Population Pyknosed Nuclei (%) [5]: 7%
- Population Tubulin-Different-Phenotype (%) [5]: 3% and 5%
- Total Cell Count [5]: 276 and 111
- Population Apoptotic (%) [6]: 96% and 100%
- Population Fragmented Nuclei (%) [6]: 32% and 38%
- Population Healthy Nuclei (%) [6]: 57% and 42%
- Population Hoechst High Intensity Objects (%) [6]: 2% and 4%
- Population Membrane Permeable-Phenotype (%) [6]: 11% and 12%
- Population Mitochondria Different-Phenotype (%) [6]: 19% and 41%
- Population Mitotic Cells (%) [6]: 3% and 0%
- Population Normal (%) [6]: 97% and 95%
- Population Pyknosed Nuclei (%) [6]: 10% and 19%
- Population Tubulin-Different-Phenotype (%) [6]: 7% and 8%
- Total Cell Count [6]: 275 and 144
